Converted amounts (≈) assume the structure as drawn. The source made the active and inactive calls. The rule behind the calls is not given here.
Columns and labels:
Escherichia coli [1] = test: Antimicrobial activity against Escherichia coli INCQS 00033 ATCC 25922 assessed as zone of inhibition at 5 mg/ml after 18 to 24 hrs by disc diffusion method; assay type: functional; conditions: ATCC 25922 INCQS 00033, read-out: IZ
Escherichia coli [2] = test: Ratio of MBC99.9 to MIC for Escherichia coli INCQS 00033 ATCC 25922; assay type: functional, ATCC 25922 INCQS 00033
Summary of the method: (§1)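 MBC/MIC ratio from the 24 h, 37°C microdilution MIC and the agar-plating MBC (99.9% growth inhibition). A ratio ≤2 was classed as bactericidal and ≥4 as bacteriostatic.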

Staphylococcus aureus [3] = test: Bactericidal activity against Staphylococcus aureus INCQS 00015 ATCC 25923 incubated for 24 hrs followed by transfer of microbial suspension to agar plates and measured after 24 hrs post transfer by resazurin dye-based colorimetric analysis; assay type: functional; conditions: INCQS 00015 ATCC 25923, 24 h, read-out: MBC99.9
Summary of the method: (§2)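 From MIC wells with no visible growth, 10 µL is transferred to agar plates and incubated 24 h at 37°C. MBC is the minimum concentration inhibiting 99.9% of growth. […] Triplicate.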

Enterococcus faecalis = test: Antimicrobial activity against Enterococcus faecalis INCQS 00234 ATCC 29212 assessed as zone of inhibition at 5 mg/ml after 18 to 24 hrs by disc diffusion method; assay type: functional; conditions: ATCC 29212 INCQS 00234, read-out: IZ
[4] = system: Staphylococcus epidermidis; test: Antimicrobial activity against Staphylococcus epidermidis INCQS 00016 ATCC 12228 after 24 hrs by microdilution assay; assay type: functional; conditions: ATCC 12228 INCQS 00016, 24 h
Proteus mirabilis = test: Antimicrobial activity against Proteus mirabilis INCQS 00095 ATCC 15290 assessed as zone of inhibition at 5 mg/ml after 18 to 24 hrs by disc diffusion method; assay type: functional; conditions: read-out: IZ
Staphylococcus aureus [5] = test: Ratio of MBC99.9 to MIC for Staphylococcus aureus INCQS 00015 ATCC 25923; assay type: functional; summary of the method: as §1
Pseudomonas aeruginosa [6] = test: Bactericidal activity against Pseudomonas aeruginosa INCQS 00099 ATCC 27853 incubated for 24 hrs followed by transfer of microbial suspension to agar plates and measured after 24 hrs post transfer by resazurin dye-based colorimetric analysis; assay type: functional; conditions: INCQS 00099 ATCC 27853, 24 h, read-out: MBC99.9
Summary of the method: (§3)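 For MBC, 10 µL from each clear MIC well was plated on agar and incubated 24 h at 37°C. MBC is the minimum concentration inhibiting 99.9% of growth. […] Triplicate.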

Staphylococcus aureus [7] = test: Bactericidal activity against methicillin-resistant Staphylococcus aureus BMB9393 incubated for 24 hrs followed by transfer of microbial suspension to agar plates and measured after 24 hrs post transfer by resazurin dye-based colorimetric analysis; assay type: functional; conditions: BMB9393, 24 h, read-out: MBC99.9; summary of the method: as §2
Staphylococcus simulans [8] = test: Antimicrobial activity against Staphylococcus simulans INCQS 00254 ATCC 27851 after 24 hrs by microdilution assay; assay type: functional; conditions: INCQS 00254 ATCC 27851, 24 h
Staphylococcus simulans [9] = test: Bactericidal activity against Staphylococcus simulans INCQS 00254 ATCC 27851 incubated for 24 hrs followed by transfer of microbial suspension to agar plates and measured after 24 hrs post transfer by resazurin dye-based colorimetric analysis; assay type: functional; conditions: INCQS 00254 ATCC 27851, 24 h, read-out: MBC99.9; summary of the method: as §3
[10] = Hemolytic activity against human erythrocytes assessed as hemolysis at 200 ug/ml after 3 hrs by spectrophotometric analysis relative to control; assay type: ADME, cell-based, Erythrocyte; conditions: read-out: Activity
Summary of the method: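 Erythrocytes collected in citrate tubes, washed three times with PBS pH 7.4 by centrifugation and resuspended in PBS. Incubated with compounds at 200 µg/mL for 3 h at 37°C. Released hemoglobin was read in the supernatant at 545 nm against 1% Triton X-100 (complete lysis) and 1% DMSO (negative control). Below 10% hemolysis was taken as hemocompatible. Three independent experiments.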

Staphylococcus aureus [11] = test: Antimicrobial activity against Staphylococcus aureus INCQS 00015 ATCC 25923 assessed as zone of inhibition at 5 mg/ml after 18 to 24 hrs by disc diffusion method; assay type: functional; conditions: read-out: IZ
Staphylococcus aureus [12] = test: Antimicrobial activity against methicillin-resistant Staphylococcus aureus BMB9393 after 24 hrs by microdilution assay; assay type: functional; conditions: BMB9393, 24 h
Pseudomonas aeruginosa [13] = test: Antimicrobial activity against Pseudomonas aeruginosa INCQS 00099 ATCC 27853 after 24 hrs by microdilution assay; assay type: functional; conditions: INCQS 00099 ATCC 27853, 24 h
[14] = system: Staphylococcus epidermidis; test: Bactericidal activity against Staphylococcus epidermidis INCQS 00016 ATCC 12228 incubated for 24 hrs followed by transfer of microbial suspension to agar plates and measured after 24 hrs post transfer by resazurin dye-based colorimetric analysis; assay type: functional; conditions: ATCC 12228 INCQS 00016, 24 h, read-out: MBC99.9; summary of the method: as §3
Pseudomonas aeruginosa [15] = test: Ratio of MBC99.9 to MIC for Pseudomonas aeruginosa INCQS 00099 ATCC 27853; assay type: functional; summary of the method: as §1
Pseudomonas aeruginosa [16] = test: Antimicrobial activity against Pseudomonas aeruginosa INCQS 00099 ATCC 27853 assessed as zone of inhibition at 5 mg/ml after 18 to 24 hrs by disc diffusion method; assay type: functional; conditions: read-out: IZ
Klebsiella pneumoniae = test: Antimicrobial activity against Klebsiella pneumoniae INCQS 00083 ATCC 4352 assessed as zone of inhibition at 5 mg/ml after 18 to 24 hrs by disc diffusion method; assay type: functional; conditions: read-out: IZ
Staphylococcus simulans [17] = test: Antimicrobial activity against Staphylococcus simulans INCQS 00254 ATCC 27851 assessed as zone of inhibition at 5 mg/ml after 18 to 24 hrs by disc diffusion method; assay type: functional; conditions: read-out: IZ
[18] = system: Staphylococcus epidermidis; test: Antimicrobial activity against Staphylococcus epidermidis INCQS 00016 ATCC 12228 assessed as zone of inhibition at 5 mg/ml after 18 to 24 hrs by disc diffusion method; assay type: functional; conditions: ATCC 12228 INCQS 00016, read-out: IZ
Escherichia coli [19] = test: Bactericidal activity against Escherichia coli INCQS 00033 ATCC 25922 incubated for 24 hrs followed by transfer of microbial suspension to agar plates and measured after 24 hrs post transfer by resazurin dye-based colorimetric analysis; assay type: functional; conditions: ATCC 25922 INCQS 00033, 24 h, read-out: MBC99.9; summary of the method: as §3
Staphylococcus simulans [20] = test: Ratio of MBC99.9 to MIC for Staphylococcus simulans INCQS 00254 ATCC 27851; assay type: functional; summary of the method: as §1
Staphylococcus aureus [21] = test: Ratio of MBC99.9 to MIC for methicillin-resistant Staphylococcus aureus BMB9393; assay type: functional
Summary of the method: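 MBC (99.9% kill on agar subculture of clear MIC wells, 24 h, 37°C) divided by broth microdilution MIC (24 h, 37°C). Ratio ≤2 taken as bactericidal and ≥4 as bacteriostatic.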

Staphylococcus aureus [22] = test: Antimicrobial activity against Staphylococcus aureus INCQS 00015 ATCC 25923 after 24 hrs by microdilution assay; assay type: functional; conditions: INCQS 00015 ATCC 25923, 24 h
Staphylococcus aureus [23] = test: Antimicrobial activity against methicillin-resistant Staphylococcus aureus BMB9393 assessed as zone of inhibition at 5 mg/ml after 18 to 24 hrs by disc diffusion method; assay type: functional; conditions: read-out: IZ
[24] = system: Staphylococcus epidermidis; test: Ratio of MBC99.9 to MIC for Staphylococcus epidermidis INCQS 00016 ATCC 12228; assay type: functional, ATCC 12228 INCQS 00016; summary of the method: as §1
Escherichia coli [25] = test: Antimicrobial activity against Escherichia coli INCQS 00033 ATCC 25922 after 24 hrs by microdilution assay; assay type: functional; conditions: ATCC 25922 INCQS 00033, 24 h
Escherichia coli [26] = test: Antimicrobial activity against Escherichia coli; assay type: functional
Escherichia coli [27] = test: Bactericidal activity against Escherichia coli; assay type: functional
[28] = system: Staphylococcus epidermidis; test: Bactericidal activity against Staphylococcus epidermidis INCQS 00016 ATCC 12228 at 256 ug/ml incubated for 24 hrs followed by transfer of microbial suspension to agar plates and measured after 24 hrs post transfer by resazurin dye-based colorimetric analysis; assay type: functional, organism-based; conditions: ATCC 12228 INCQS 00016; summary of the method: as §3
[29] = system: Staphylococcus epidermidis; test: Antimicrobial activity against Staphylococcus epidermidis INCQS 00016 ATCC 12228 at 256 ug/ml after 24 hrs by microdilution assay; assay type: functional, organism-based; conditions: ATCC 12228 INCQS 00016

SMILES	zone of inhibition at 5000 µg/mL (Escherichia coli [1]) [mm]	Ratio (Escherichia coli [2])	MBC (Staphylococcus aureus [3]) [µg/mL]	zone of inhibition at 5000 µg/mL (Enterococcus faecalis) [mm]	zone of inhibition at 5000 µg/mL (Proteus mirabilis) [mm]	Ratio (Staphylococcus aureus [5])	MBC (Pseudomonas aeruginosa [6]) [µg/mL]	MBC (Staphylococcus aureus [7]) [µg/mL]	MIC (Staphylococcus simulans [8]) [µg/mL]	MBC (Staphylococcus simulans [9]) [µg/mL]	hemolysis at 3 h, 200 ug/ml [10] [%]	zone of inhibition at 5000 µg/mL (Staphylococcus aureus [11]) [mm]	MIC (Staphylococcus aureus [12]) [µg/mL]	MIC (Pseudomonas aeruginosa [13]) [µg/mL]	Ratio (Pseudomonas aeruginosa [15])	zone of inhibition at 5000 µg/mL (Pseudomonas aeruginosa [16]) [mm]	zone of inhibition at 5000 µg/mL (Klebsiella pneumoniae) [mm]	zone of inhibition at 5000 µg/mL (Staphylococcus simulans [17]) [mm]	zone of inhibition at 5000 µg/mL [18] [mm]	MBC (Escherichia coli [19]) [µg/mL]	further results
NC1=C(Br)C(=O)c2ccccc2C1=O	8	1	64 (≈ 254 µM)	0	0	1	32 (≈ 127 µM)	64 (≈ 254 µM)	128 (≈ 508 µM)	128 (≈ 508 µM)	10.1 to 14.4	10	64 (≈ 254 µM)	32 (≈ 127 µM)	1	14	0	17	12	64 (≈ 254 µM)	MIC [4]: 128 µg/mL (≈ 508 µM); MBC [14]: 128 µg/mL (≈ 508 µM); Ratio (Staphylococcus simulans [20]): 1; Ratio (Staphylococcus aureus [21]): 1; MIC (Staphylococcus aureus [22]): 64 µg/mL (≈ 254 µM); zone of inhibition at 5000 µg/mL (Staphylococcus aureus [23]): 16 mm; Ratio [24]: 1; MIC (Escherichia coli [25]): 64 µg/mL (≈ 254 µM)
COC(=O)c1c(C)nc(C)c2c1C(=O)C(Br)=C(Nc1ccc(OC)cc1)C2=O	–	–	–	–	–	–	–	–	–	–	–	–	–	–	–	–	–	–	–	–	MIC (Escherichia coli [26]): 2 to 4 µg/mL (≈ 4.49 to 8.98 µM); MBC (Escherichia coli [27]): 2 to 4 µg/mL (≈ 4.49 to 8.98 µM)
NC1=CC(=O)c2ccccc2C1=O	20	1	64 (≈ 370 µM)	0	0	1	64 (≈ 370 µM)	64 (≈ 370 µM)	64 (≈ 370 µM)	64 (≈ 370 µM)	10.1 to 14.4	15	64 (≈ 370 µM)	64 (≈ 370 µM)	1	12	0	18	17	32 (≈ 185 µM)	MIC [4]: 128 µg/mL (≈ 739 µM); MBC [14]: 128 µg/mL (≈ 739 µM); Ratio (Staphylococcus simulans [20]): 1; MIC (Staphylococcus aureus [22]): 64 µg/mL (≈ 370 µM); zone of inhibition at 5000 µg/mL (Staphylococcus aureus [23]): 17 mm; Ratio [24]: 1; MIC (Escherichia coli [25]): 32 µg/mL (≈ 185 µM)
COC(=O)c1c(CBr)nc(C)c2c1C(=O)C(Br)=C(Nc1ccc(Cl)cc1)C2=O	–	–	–	–	–	–	–	–	–	–	–	–	–	–	–	–	–	–	–	–	MIC (Escherichia coli [26]): 2 to 4 µg/mL (≈ 3.78 to 7.57 µM); MBC (Escherichia coli [27]): 2 to 4 µg/mL (≈ 3.78 to 7.57 µM)
NC1=C(Cl)C(=O)c2ccccc2C1=O	10	1	64 (≈ 308 µM)	0	0	1	16 (≈ 77.1 µM)	64 (≈ 308 µM)	128 (≈ 617 µM)	128 (≈ 617 µM)	10.1 to 14.4	12	64 (≈ 308 µM)	16 (≈ 77.1 µM)	1	15	0	14	21	128 (≈ 617 µM)	Ratio (Staphylococcus simulans [20]): 1; MIC (Staphylococcus aureus [22]): 64 µg/mL (≈ 308 µM); Activity [28]: inactive; Activity [29]: inactive; zone of inhibition at 5000 µg/mL (Staphylococcus aureus [23]): 20 mm; MIC (Escherichia coli [25]): 128 µg/mL (≈ 617 µM)
